Our source for the GFP/RFP ratio change values is PubChem BioAssay AID651647 (Sanford-Burnham Center for Chemical Genomics, 2012).

SMILES strings stand for the structures. Hit rate of the full screen: of about 360,000 compounds, about 220 (0.061%) were called active. The entries come from a sample that favours actives as a whole. Values without a mark were called inactive.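 The calls were made as follows: active = GFP/RFP ratio change of at least 30% with cell ATP level not reduced by more than half and red fluorescence within 50% of control; inactive = the rest, inconclusive results apart.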

In this assay the target is Matrix metalloproteinase-14 (Homo sapiens) (UniProt P50281). The experiment in a line: blockers of MT1-MMP proenzyme processing, primary screen, HT1080 RFP-PRO-GFP cells, GFP/RFP fluorescence (AID 651647). Particulars: overnight, at 20 µM, hits give high values, percent of plate control window, DMSO zero. Summed up:
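Compound: 20 µM single dose, 1% DMSO / System: HT1080 RFP-PRO-GFP cells / Controls: DMSO and RFP-L50D-GFP cell wells / Read-out basis: GFP/RFP fluorescence ratio / Schedule: overnight compound exposure at 37 °C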
For the compound `CCOC(=O)C1(O)CC(C)=NN1C(=O)c1cccc(Br)c1` (stereo unspecified), the GFP/RFP ratio change was 7.72%.
For `CN(C(=O)c1cccc(NC(=O)C2CCN(C(=O)OC(C)(C)C)CC2)c1)C1CCC1`, the GFP/RFP ratio change was 6.42%.
In the case of `O=C(CP(=O)(c1ccccc1)c1ccccc1)N1CCOCC1`, the GFP/RFP ratio change was 1.97%.
`CC1(C)CC(=O)C(N=Nc2ccc(S(=O)(=O)N3CCCCCC3)cc2)=C(O)C1`: the GFP/RFP ratio change is 3.46%.
Turning to `N/C(=N\c1nc2ccccc2o1)NC(=O)C(Cc1ccccc1)N1C(=O)c2ccccc2C1=O` (stereo unspecified), the GFP/RFP ratio change is -6.5%.
With `Cc1ccc(C(=O)OCC(=O)Nc2ccc(Cl)cn2)cc1S(=O)(=O)N1CCOCC1`, the GFP/RFP ratio change was 2.27%.
The same measure for `CCC(=O)N1CCCC1(C)C(=O)Nc1ccc2c(c1)CCN2C(C)=O` (stereo unspecified): -0.545%; for `CCC(C(=O)NCc1ccc(OC)cc1)n1nc(C)n2c(cc3occc32)c1=O` (stereo unspecified): -2.32%.
In the case of `O=C(NCCCn1ccnc1)C1CCCN(S(=O)(=O)c2cc(Cl)ccc2Cl)C1` (stereo unspecified), the GFP/RFP ratio change is 0.609%.
The same measure for `Cc1ccc(-c2nc(CSCC(=O)NC3CCN(Cc4ccccc4)CC3)c(C)o2)cc1`: 1.7%; for `O=c1ccc2c(-c3ccccc3S(=O)(=O)O)c3ccc(O)c(O)c3oc-2c1O`: 49.3% (active).
For `CC1(C)CC(=O)C(C2=NC(C)(C)Cc3ccccc32)=C(O)C1`, the GFP/RFP ratio change is -1.97%.
Take `COc1ccc(/C=C2\CCCC3C2=NN(C(=O)c2scnc2C)C3c2ccc(OC)cc2)cc1` (stereo unspecified): the GFP/RFP ratio change was -11.9%.
As to `Cc1ccc(NC(=O)CSc2nnc(CNC(=O)c3ccccc3F)o2)cc1Cl`, the GFP/RFP ratio change was 3.87%.
With `CC1(C)CC(=O)NC=C(c2ccccc2)C1`, the GFP/RFP ratio change was 0.817%.
With `CC1CCCCC12NC(=O)N(CC(=O)OCc1c(F)cccc1Cl)C2=O` (stereo unspecified), the GFP/RFP ratio change was -0.886%.
Under `CCc1ccnc(NS(=O)(=O)c2ccc3c(c2)OCCO3)c1` stands 3.33%.
With `O=C(C1CCN(S(=O)(=O)Cc2ccccc2)CC1)N1CCCc2ccccc21`, the GFP/RFP ratio change is -2.92%.
Turning to `CN(CC(=O)NC(=O)Nc1ccccc1F)Cc1ccccc1`, the GFP/RFP ratio change is 1.45%.
With `COC(=O)CN1C(=O)[C@H]2[C@@H](/C=C/c3ccccc3)N3C(=O)CN(Cc4ccccc4)C(=O)[C@@]3(Cc3ccccc3)[C@H]2C1=O`, the GFP/RFP ratio change is 2.05%.
Consider `Cc1cc(-c2nnc(CCC(=O)NC(c3ccccc3)c3ccccc3)o2)no1`, for which the GFP/RFP ratio change was -0.114%.
For the compound `CC(C)CC(=O)N1CCN(Cc2cccc(Cl)c2)CC1`, the GFP/RFP ratio change was -0.171%.
As for `CCN(CC)C(=O)N1CCN(C(=O)c2ccc(C)cn2)CC1`, the GFP/RFP ratio change is 4.93%.
Take `COCCCNC(=O)CN1C(=O)CSc2ccc(S(=O)(=O)N3CCOCC3)cc21`: the GFP/RFP ratio change was -2.33%.
As to `O=C(c1ccc(F)c(S(=O)(=O)N2CCOCC2)c1)N(CCc1ccccc1)Cc1ccccc1`, the GFP/RFP ratio change is -8.33%.
On to `CCOC(=O)c1cnc2c(c(C)nn2CC)c1Cl`, for which the GFP/RFP ratio change was 2.11%.
`CCn1c(SCC(=O)NC2CC2)nnc1-c1ccncc1`: the GFP/RFP ratio change is 1.37%.
Under `CCc1ccc(C2N3CC4([N+](=O)[O-])CN2CC([N+](=O)[O-])(C3)C4(C)C)cc1` (stereo unspecified) stands -2.43%.
`Cc1nn(C)c(Oc2ccccc2)c1CCNS(=O)(=O)c1ccc(F)cc1`: the GFP/RFP ratio change is 0.853%.
As to `C[C@@H]1CN([C@@H](C)CO)C(=O)c2cc(Br)cnc2O[C@@H]1CN(C)C(=O)C1CCCCC1`, the GFP/RFP ratio change was 5.19%.
Turning to `NS(=O)(=O)c1ccc(N2C(=O)C3C4CC(C(Br)C4Br)C3C2=O)cc1` (stereo unspecified), the GFP/RFP ratio change was -0.391%.
`O=C(O)CC(Cn1cnnn1)c1ccccc1` (stereo unspecified): the GFP/RFP ratio change is -0.417%.
In the case of `COc1cc(C(=S)NCc2ccccc2)cc(Br)c1O`, the GFP/RFP ratio change is 4.38%.
For `CN=C1C=C/C(=N/N=c2\ccn(O)cc2C)C=C1C`, the GFP/RFP ratio change is 61% (active).
For `CC(C)C(NC(=O)c1cccc(S(=O)(=O)N2CCOCC2)c1)C(=O)NCCc1ccccn1` (stereo unspecified), the GFP/RFP ratio change was -6.01%.
Consider `Cc1ccc(S(=O)(=O)N2CC(C)N(S(C)(=O)=O)C2)cc1` (stereo unspecified), for which the GFP/RFP ratio change is 0.163%.
The same measure for `N#C[C@]1(S(=O)(=O)c2ccccc2)C[C@@H]2ON=C(c3cccc(Br)c3)[C@@H]2C1`: 2.88%; for `S=C1Nc2cc(Cl)ccc2Sc2ccccc21`: 1.33%.
Turning to `CCc1cccc2c(C=C(C#N)C#N)cn(CC(=O)N3CCCCC3)c12`, the GFP/RFP ratio change is 0.243%.
For `N#Cc1ccc(-c2nc3c(Cl)cc(C(F)(F)F)cn3c2Cc2ccccc2C(F)(F)F)cc1`, the GFP/RFP ratio change is 1.7%.
Regarding `Cc1cc(-c2nnc(SCC(=O)Nc3ccc(S(N)(=O)=O)cc3)n2N)n[nH]1`, the GFP/RFP ratio change is -2.72%.
As for `O=C(c1cccc(Cl)c1)N1CCN(Cc2ccccc2)CC1`, the GFP/RFP ratio change was 30.7% (active).
In the case of `Brc1ccc(Nc2c3c(nc4ncnn24)CCC3)cc1`, the GFP/RFP ratio change is 1.92%.
Under `Cc1ccc2c(c1)N(S(=O)(=O)c1cc(-c3cc(C)no3)ccc1C)CCO2` stands 0.714%; under `CC1(C)CC(O)C(CCC(O)c2ccccc2)C(C)(C)N1` (stereo unspecified), -4.83%; under `CCC1(C)N(O)C(C)(C)C(c2ccc(OC)cc2)=[N+]1[O-]` (stereo unspecified), 5.6%.
Turning to `O=C1CCC(C(=O)N2CCC(O)(c3ccccc3)CC2)CN1CCc1ccccc1` (stereo unspecified), the GFP/RFP ratio change is -2.93%.
Consider `CCn1cc(CCC(=O)NCc2ccc(F)cc2)c2ccccc21`, for which the GFP/RFP ratio change is 1.53%.
Take `COc1ccc(-c2noc(C(C)NS(=O)(=O)c3ccc(NC(C)=O)cc3)n2)cc1` (stereo unspecified): the GFP/RFP ratio change is -4.06%.
For `C[C@@H](CN1CCC[C@H]1CN1C(N)=NC[C@@H]1Cc1ccccc1)N1C[C@@H](Cc2ccccc2)N(CCCC2CCCC2)C1=N`, the GFP/RFP ratio change is 1.74%.
On to `CCOc1ccc(CCNC(=O)COC(=O)C2CCN(S(=O)(=O)c3ccccc3)CC2)cc1OCC`, for which the GFP/RFP ratio change is 2.91%.
For the compound `Cc1cc(OC(=O)c2ccc(Cl)cc2)cc(=O)n1C`, the GFP/RFP ratio change was 0.208%.
`COc1ccc2c(c1OC)C(=O)N(c1ncn[nH]1)C2`: the GFP/RFP ratio change is 5.29%.
Turning to `CCOC(=O)c1c(NC(=O)CCCN2CCOCC2)sc2c1CC(C)(C)OC2`, the GFP/RFP ratio change is -2.69%.
For `Cc1ccc(CNC(=O)CC2Sc3ccccc3NC2=O)cc1` (stereo unspecified), the GFP/RFP ratio change is 0.784%.
The same measure for `CC(C)(C)n1nnc(CCc2nnn(C(C)(C)C)n2)n1`: 2.72%; for `CSc1ncccc1C(=O)N1CCCC(Nc2ccc(F)c(F)c2)C1` (stereo unspecified): 0.99%.
As to `COc1ccc(C(=O)CN2C(=O)NC(C)(c3ccc(C)cc3)C2=O)cc1OC` (stereo unspecified), the GFP/RFP ratio change was 5.51%.
For the compound `COc1ccc2c(c1)C=CC1(O2)N(CCO)c2ccccc2C1(C)C` (stereo unspecified), the GFP/RFP ratio change is 52% (active).
In the case of `COC(=O)C1C(=O)CC(C)(O)C(C(=O)OC)C1c1ccc2c(c1)OCO2` (stereo unspecified), the GFP/RFP ratio change was 19%.
With `CN(CC(=O)Nc1ccccc1F)CC(=O)Nc1ccccc1Br`, the GFP/RFP ratio change is 7.11%.
`CC(C)(C)OC(=O)N1CCN(C(=O)c2[nH]c(C(F)(F)F)nc2-c2ccccc2)CC1`: the GFP/RFP ratio change is 3.61%.
With `CCOC(=O)c1cc(-c2sc(NC(=O)c3ccccc3)nc2C)n(Cc2ccccc2)n1`, the GFP/RFP ratio change is -13.8%.
The same measure for `O=Cc1c(NCCc2cccc(F)c2)c2ccccc2[nH]c1=O`: -3.4%.
`Cc1cc(C)c(C#N)c(SCS(=O)c2ccc(C(C)(C)C)cc2)n1` (stereo unspecified): the GFP/RFP ratio change is 3.13%.
For `Cc1ccc(C(=O)Nc2nnc(C3=COCCO3)o2)cc1C`, the GFP/RFP ratio change is -0.926%.
